Reference: article PMC4127403 (Analytical chemistry, 2012)

Tests used:
[1] = molecular target: aequorin (AEQ), cysteine-free mutant (Aequorea victoria, UniProt P07164, C152S/C159S/C187S); assay: AEQ bioluminescence inhibition assay; assay type: biochemical; settings: for effect on bioluminescence emission of AEQ: 5.0 × 10^–10 M coelenterazine, 2 h incubation; for expected suitability for the inhibition assay: speculated, compounds not available, test planned
aequorin (AEQ) [2] = assay: AEQ bioluminescence inhibition assay in spiked human serum; assay type: biochemical, Aequorea victoria
Outline: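 Cysteine-free apoaequorin was expressed in E. coli, secreted, and purified by DEAE and butyl HIC to >95% purity. Human serum was spiked with test compound standards in DMSO (90 μL serum + 10 μL standard). 20 μL of this was added to 80 μL 1.21 × 10−7 M apoAEQ in Buffer A with 5.0 × 10−10 M final coelenterazine, in triplicate, held 2 h at 4 °C. Ca2+/Tris pH 7.5 injection triggered light, collected for 6 s.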

aequorin (AEQ) [3] = assay: Effect of OH-PCB on AEQ; assay type: biochemical, Aequorea victoria; settings: initial experiments with apoaequorin and coelenterazine
Outline: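 ApoAEQ stock was diluted to 1.21 × 10−7 M in 30 mM Tris/HCl pH 7.5, 2 mM EDTA and charged with three-fold molar excess coelenterazine, 4 °C, 18 h. Aequorin was then mixed with test compound in DMSO at 10% or 20% v/v, with DMSO-only and buffer controls. A 10 μL portion was triggered with 50 μL 100 mM Tris/HCl pH 7.5, 100 mM CaCl2 and read on a tube luminometer.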

aequorin (AEQ) [4] = assay: AEQ bioluminescence inhibition assay in spiked tap water; assay type: biochemical, Aequorea victoria
Outline: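 Tap water was spiked with test compound standards prepared in DMSO. Same conditions as the buffer assay: 20 μL sample into 80 μL 1.21 × 10−7 M apoAEQ (30 mM Tris/HCl pH 7.5, 2 mM EDTA), 5.0 × 10−10 M final coelenterazine, triplicates, 2 h at 4 °C. Light was triggered with 100 μL 100 mM Tris/HCl pH 7.5, 100 mM CaCl2 and read for 6 s.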

aequorin (AEQ) [5] = assay: Selectivity studies of the AEQ inhibition assay; assay type: biochemical, Aequorea victoria; settings: 1.0 × 10^−4 M compound, 5.0 × 10^−10 M coelenterazine
Outline: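 Selectivity used the optimized inhibition format with various organic compounds dissolved in DMSO. 1.21 × 10−7 M apoAEQ was incubated with 1.0 × 10−4 M compound and 5.0 × 10−10 M coelenterazine, 2 h at 4 °C. Light was triggered by Ca2+ (100 mM CaCl2, 100 mM Tris/HCl pH 7.5) and collected for 6 s. Values are the mean of three measurements ± 1 standard deviation.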

[6] = cited from earlier work
[7] = fetal rat plasma and brain; cited from earlier work
apoaequorin (apoAEQ) = apoaequorin (apoAEQ) (Aequorea victoria, UniProt P07164, C152S/C159S/C187S); assay: Coelenterazine dose-response curve - EC50 determination; assay type: biochemical
apoaequorin (apoAEQ), sequence (P07164 8-196 C152S/C159S/C187S): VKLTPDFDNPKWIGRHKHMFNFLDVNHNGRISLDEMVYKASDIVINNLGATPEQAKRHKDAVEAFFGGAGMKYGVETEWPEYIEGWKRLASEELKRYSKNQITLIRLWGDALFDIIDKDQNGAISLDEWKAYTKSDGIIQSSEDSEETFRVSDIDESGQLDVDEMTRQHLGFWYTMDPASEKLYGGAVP

aequorin (AEQ), cysteine-free mutant, sequence (P07164 8-196 C152S/C159S/C187S): as above

SMILES: Oc1ccccc1-c1cc(Cl)c(Cl)c(Cl)c1Cl [2 hydroxy-2',3',4',5'-tetrachlorobiphenyl]
- IC50 [1]: 1.33 µM

SMILES: Oc1cccc(-c2cc(Cl)ccc2Cl)c1O [2,3-dihydroxy-2',5'-dichlorobiphenyl]
- IC50 [1]: 1380 µM

SMILES: Oc1cccc(-c2ccc(Cl)c(Cl)c2)c1O [2,3-dihydroxy-3',4'-dichlorobiphenyl]
- IC50 [1]: 550 µM

SMILES: Oc1ccc(Cl)cc1-c1cc(Cl)c(Cl)c(Cl)c1Cl [2-hydroxy-2',3',4',5,5'-pentachlorobiphenyl]
- IC50 [1]: 0.097 µM
- detection limit ([1]; 5.0 × 10^−10 M coelenterazine, buffer): 33 nM
- detection limit in buffer containing HSA ([1]; buffer containing HSA (data not shown)): 3.45 µM
- detection limit in serum (aequorin (AEQ) [2]): 5.02 µM
- decrease of AEQ bioluminescence activity (aequorin (AEQ) [3]): 99%
- detection limit in tap water (aequorin (AEQ) [4]): 132 nM

SMILES: Oc1c(Cl)ccc(Cl)c1-c1cc(Cl)c(Cl)cc1Cl [2-hydroxy-2',3,4',5',6-pentachlorobiphenyl]
- IC50 [1]: 0.028 µM
- detection limit ([1]; best detection limit of the assay (abstract)): 11 nM

SMILES: Oc1ccccc1-c1c(Cl)cc(Cl)cc1Cl [2-hydroxy-2',4',6'-trichlorobiphenyl]
- IC50 [1]: 155 µM

SMILES: Oc1ccc(-c2ccc(Cl)c(Cl)c2)cc1O [3,4-dihydroxy-3',4'-dichlorobiphenyl]
- IC50 [1]: > 2000 µM
- effect on bioluminescence emission of AEQ [1]: did not produce a decrease in the bioluminescence emission of AEQ

SMILES: O=C(O)c1cccc(Cl)c1 [3-chloro-benzoic acid]
- effect on bioluminescence generated by AEQ (aequorin (AEQ) [5]): do not decrease the bioluminescence

SMILES: Oc1cccc(-c2ccc(Cl)cc2)c1 [3-hydroxy-4'-chlorobiphenyl]
- IC50 [1]: > 2000 µM
- effect on bioluminescence emission of AEQ [1]: did not produce a decrease in the bioluminescence emission of AEQ

SMILES: Oc1ccc(-c2cc(Cl)c(Cl)c(Cl)c2Cl)cc1Cl [4-hydroxy-2',3,3',4',5'-pentachlorobiphenyl]
- IC50 [1]: 2.28 µM
- effect on bioluminescence emission of AEQ [1]: greatly inhibited aequorin bioluminescence

SMILES: Oc1c(Cl)cc(-c2ccc(Cl)cc2Cl)cc1Cl [4-hydroxy-2',3,4',5-tetrachlorobiphenyl]
- IC50 [1]: 17.5 µM

SMILES: Oc1c(Cl)cc(-c2ccccc2Cl)cc1Cl [4-hydroxy-2',3,5-trichlorobiphenyl]
- IC50 [1]: 290 µM

SMILES: Oc1ccc(-c2c(Cl)cc(Cl)cc2Cl)cc1 [4-hydroxy-2',4',6'-trichlorobiphenyl]
- IC50 [1]: 15.4 µM

SMILES: Oc1ccc(-c2cc(Cl)ccc2Cl)cc1 [4-hydroxy-2',5'-dichlorobiphenyl]
- IC50 [1]: 138 µM

SMILES: Oc1ccc(-c2c(Cl)c(Cl)cc(Cl)c2Cl)c(Cl)c1 [4-hydroxy-2,2',3',5',6'-pentachlorobiphenyl]
- IC50 [1]: 9.77 µM
- effect on bioluminescence emission of AEQ [1]: greatly inhibited aequorin bioluminescence

SMILES: Oc1c(Cl)cc(-c2cc(Cl)c(Cl)cc2Cl)c(Cl)c1Cl [4-hydroxy-2,2',3,4',5,5'-hexachlorobiphenyl]
- expected suitability for the inhibition assay [1]: would be suitable for this inhibition assay
- estrogenic activity [6]: anti-estrogenic

SMILES: Oc1c(Cl)cc(-c2ccc(Cl)c(Cl)c2)c(Cl)c1Cl [4-hydroxy-2,3,3',4',5-pentachlorobiphenyl]
- expected suitability for the inhibition assay [1]: would be suitable for this inhibition assay
- estrogenic activity [6]: weakly estrogenic
- levels of thyroxine after exposure [7]: lower levels of thyroxine

SMILES: Oc1c(Cl)cc(-c2ccc(Cl)c(Cl)c2)cc1Cl [4-hydroxy-3,3',4',5-tetrachlorobiphenyl]
- IC50 [1]: 130 µM
- effect on bioluminescence emission of AEQ [1]: only a small alteration of the bioluminescence signal

SMILES: NC12CC3CC(CC(C3)C1)C2 [amantadine]
- effect on bioluminescence generated by AEQ (aequorin (AEQ) [5]): do not decrease the bioluminescence

SMILES: Oc1ccc(Cc2nc3c(Cc4ccccc4)nc(-c4ccc(O)cc4)cn3c2O)cc1 [coelenterazine]
- EC50 (apoaequorin (apoAEQ)): 0.0618 µM

SMILES: CN1CCC[C@H]1c1cccnc1 [nicotine]
- effect on bioluminescence generated by AEQ (aequorin (AEQ) [5]): do not decrease the bioluminescence
